An excerpt weighted towards active compounds, which were near 1.5% of everything screened.
PG9 binder: binders of HIV-1 gp120 antibody PG9, primary screen, biochemical, TR-FRET; HIV-1 gp120 / PG9 antibody interaction; actives 0.43% (n = 360,000); inhibition, % at 6.7 µM; AID 624416, 2012; TR-FRET gp120-PG9 antibody binding; in the data active = inhibition above about 8.5%
Rev-erbA mod: modulators of Rev-erb alpha DNA binding, primary screen, biochemical, FITC-DNA, fluorescence polarization, uHTS | Rev-erbα–FITC-DNA binding, 90 min | activity, % at 10 µM | actives 0.79% (n = 370,000) | AID 1259318, 2017;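 active = activity above about 14%, limit read from the data; passing the limit was not always enough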;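 note: 0% = DMSO wells with 35 nM protein and 100% = DMSO wells with 750 nM protein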
NR2E3 ag-1: NR2E3 agonists in two-hybrid cells, primary screen, cell-based, luminescence, CHO-S, Gal4-NCOR/VP16-NR2E3 | luciferase | inhibition of corepressor binding, % at 3.98 µM | AID 602229, 2012 | actives 0.35% (n = 360,000) | Photoreceptor-specific nuclear receptor (Homo sapiens), Q9Y5X4;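 active = inhibition above the mean of all tested compounds plus 3 SD, cut at about 70% in these data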;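 note: 0% = DMSO with NR2E3 transfected cells and 100% = cells lacking NR2E3 construct; higher means lower luciferase signal from less NR2E3 corepressor binding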
NR2E3 ag-2: inhibitors of NR2E3-RetCOR corepressor binding, primary screen, NR2E3 agonist project, biochemical, TR-FRET, GST-NR2E3, biotin-RetCOR | actives 0.12% (n = 320,000) | inhibition of corepressor binding, % at 4.78 µM | Photoreceptor-specific nuclear receptor (Homo sapiens), Q9Y5X4 | 1536-well | AID 2300, 2010;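 active = percent inhibition above the cutoff of mean plus 3 SD of all tested compounds, set per screening campaign, cut at about 20% in these data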;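 note: 0% = DMSO wells and 100% = biotin wells as full block of FRET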
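Test system – NR2E3–RetCOR corepressor complex · Quantity – NR2E3 fusion 1.35 nM · Buffer or medium – Tris pH 7.5 · Incubation – Compound–protein incubation for 5 h at 4 °C · Technique – TR-FRET, Eu(K)-anti-GST donor, streptavidin-D2 acceptor, ex 340, em 617/671 nm · Evaluation – percent inhibition of 671/617 nm emission ratio versus biotin and DMSO controls · Plate – 1536-well format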
NR2E3 ag confirm-1: NR2E3 agonists, confirmation, biochemical, TR-FRET | shares compounds with NR2E3 ag-2 | cell-free NR2E3 corepressor release, 5 h | activation (reported as inhibition), % at 3.98 µM | actives 39% (n = 360); in the data active = activation above about 20%
PPARg-NCOR2 ctr: agonists of PPARg-NCOR2 corepressor interaction, counter-screen for NR2E3 agonist project, biochemical, TR-FRET; shares compounds with NR2E3 ag-2; TR-FRET PPARg-NCOR2 coregulator interaction; inhibition, % at 3.98 µM; actives 45% (n = 360); AID 504787, 2011; in the data active = inhibition above about 20%;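 note: 0% = DMSO vehicle and 100% = wells without protein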
Target sequence (P37231 whole entry, looked up): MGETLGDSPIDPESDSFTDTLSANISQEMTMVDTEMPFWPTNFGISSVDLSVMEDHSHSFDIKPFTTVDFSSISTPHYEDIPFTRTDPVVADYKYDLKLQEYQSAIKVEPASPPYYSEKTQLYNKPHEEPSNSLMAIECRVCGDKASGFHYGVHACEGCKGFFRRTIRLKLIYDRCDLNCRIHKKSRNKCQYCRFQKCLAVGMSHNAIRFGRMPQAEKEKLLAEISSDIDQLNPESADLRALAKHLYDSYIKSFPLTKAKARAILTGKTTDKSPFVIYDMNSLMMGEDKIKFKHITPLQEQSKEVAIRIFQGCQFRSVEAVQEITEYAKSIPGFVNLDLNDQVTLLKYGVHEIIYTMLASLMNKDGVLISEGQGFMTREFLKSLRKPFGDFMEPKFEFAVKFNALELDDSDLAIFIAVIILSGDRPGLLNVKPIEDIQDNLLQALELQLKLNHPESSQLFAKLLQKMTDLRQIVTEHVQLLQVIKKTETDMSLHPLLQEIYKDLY
Target sequence (Q9Y618 whole entry, looked up): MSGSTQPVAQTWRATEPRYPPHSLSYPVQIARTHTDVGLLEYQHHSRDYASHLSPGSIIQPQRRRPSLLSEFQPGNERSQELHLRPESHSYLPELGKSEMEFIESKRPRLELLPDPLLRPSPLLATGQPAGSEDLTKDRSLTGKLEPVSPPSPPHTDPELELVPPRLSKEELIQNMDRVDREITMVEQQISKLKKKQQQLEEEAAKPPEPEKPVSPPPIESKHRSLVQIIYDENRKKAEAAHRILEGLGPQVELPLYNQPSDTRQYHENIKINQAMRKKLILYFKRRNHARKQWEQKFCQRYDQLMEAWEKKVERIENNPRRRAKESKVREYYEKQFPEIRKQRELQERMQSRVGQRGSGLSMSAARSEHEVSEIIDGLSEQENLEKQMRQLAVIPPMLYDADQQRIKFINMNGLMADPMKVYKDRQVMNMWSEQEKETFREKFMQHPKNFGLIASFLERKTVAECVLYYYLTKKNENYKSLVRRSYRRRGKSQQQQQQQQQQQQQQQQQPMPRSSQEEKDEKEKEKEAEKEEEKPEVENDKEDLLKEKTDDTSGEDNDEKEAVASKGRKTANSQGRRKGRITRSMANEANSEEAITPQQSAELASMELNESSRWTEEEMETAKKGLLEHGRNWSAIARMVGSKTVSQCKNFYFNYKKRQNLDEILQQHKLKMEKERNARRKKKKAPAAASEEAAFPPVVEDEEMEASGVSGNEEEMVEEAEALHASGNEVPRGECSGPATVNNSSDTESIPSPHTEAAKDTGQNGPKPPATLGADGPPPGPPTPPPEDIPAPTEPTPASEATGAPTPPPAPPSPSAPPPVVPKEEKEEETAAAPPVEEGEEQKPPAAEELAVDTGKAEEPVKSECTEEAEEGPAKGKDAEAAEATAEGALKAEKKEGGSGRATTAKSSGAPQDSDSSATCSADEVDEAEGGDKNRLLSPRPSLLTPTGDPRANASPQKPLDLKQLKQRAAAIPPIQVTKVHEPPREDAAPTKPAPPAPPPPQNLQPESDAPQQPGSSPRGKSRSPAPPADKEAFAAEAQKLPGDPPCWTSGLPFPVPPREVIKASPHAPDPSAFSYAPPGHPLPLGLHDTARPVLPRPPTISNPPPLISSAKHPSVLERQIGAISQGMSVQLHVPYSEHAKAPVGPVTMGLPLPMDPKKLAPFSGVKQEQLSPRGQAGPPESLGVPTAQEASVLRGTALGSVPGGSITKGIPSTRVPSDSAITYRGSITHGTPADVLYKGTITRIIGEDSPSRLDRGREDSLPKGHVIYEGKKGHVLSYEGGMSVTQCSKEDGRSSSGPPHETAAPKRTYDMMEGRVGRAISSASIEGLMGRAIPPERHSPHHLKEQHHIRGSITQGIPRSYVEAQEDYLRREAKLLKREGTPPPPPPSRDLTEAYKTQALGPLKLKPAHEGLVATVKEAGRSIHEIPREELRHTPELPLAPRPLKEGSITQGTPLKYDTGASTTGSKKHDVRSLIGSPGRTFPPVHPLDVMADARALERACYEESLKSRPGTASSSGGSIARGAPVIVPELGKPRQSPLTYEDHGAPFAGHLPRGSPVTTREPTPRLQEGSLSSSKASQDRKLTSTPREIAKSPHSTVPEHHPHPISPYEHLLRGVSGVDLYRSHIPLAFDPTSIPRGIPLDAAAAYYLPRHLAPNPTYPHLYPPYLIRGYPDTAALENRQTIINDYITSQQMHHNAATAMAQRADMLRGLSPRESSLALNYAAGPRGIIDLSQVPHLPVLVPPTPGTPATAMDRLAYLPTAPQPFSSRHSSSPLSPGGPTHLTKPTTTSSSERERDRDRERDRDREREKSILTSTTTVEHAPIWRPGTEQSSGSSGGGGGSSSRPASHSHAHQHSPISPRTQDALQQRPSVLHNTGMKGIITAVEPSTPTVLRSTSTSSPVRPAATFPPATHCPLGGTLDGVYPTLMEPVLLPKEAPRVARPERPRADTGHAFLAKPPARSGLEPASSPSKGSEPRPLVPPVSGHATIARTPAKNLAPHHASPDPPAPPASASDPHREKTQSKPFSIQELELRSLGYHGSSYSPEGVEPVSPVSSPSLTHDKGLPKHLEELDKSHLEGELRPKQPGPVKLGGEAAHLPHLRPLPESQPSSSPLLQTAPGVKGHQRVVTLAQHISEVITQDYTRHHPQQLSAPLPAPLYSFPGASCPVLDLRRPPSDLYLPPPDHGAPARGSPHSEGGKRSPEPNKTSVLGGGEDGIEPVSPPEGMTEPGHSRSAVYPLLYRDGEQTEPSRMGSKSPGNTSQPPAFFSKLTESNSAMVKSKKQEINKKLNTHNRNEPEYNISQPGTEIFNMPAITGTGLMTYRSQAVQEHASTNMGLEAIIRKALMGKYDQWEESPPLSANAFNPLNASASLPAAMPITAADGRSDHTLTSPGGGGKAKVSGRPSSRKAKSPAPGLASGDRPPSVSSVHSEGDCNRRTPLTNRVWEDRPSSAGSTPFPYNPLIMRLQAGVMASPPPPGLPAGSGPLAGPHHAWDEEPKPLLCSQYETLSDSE
NR2E3 ag confirm-2: NR2E3 agonist confirmation in cells, cell-based, luminescence, CHO-S two-hybrid; inhibition, % at 3.98 µM; actives 51% (n = 2,300); shares compounds with NR2E3 ag-1; CHO-S mammalian two-hybrid NR2E3-NCOR, luciferase luminescence;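 active = average inhibition above a cutoff equal to the mean inhibition of all tested compounds plus one SD, cut at about 70% in these data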;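 note: 0% = DMSO in NR2E3 cells and 100% = DMSO in cells lacking NR2E3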
VP16 counter: GAL4-VP16 reporter modulators, confirmation, counter-screen for NR2E3 agonist project, cell-based, luminescence, CHO-S, high throughput | shares compounds with NR2E3 ag-1 | CHO-S GAL4-VP16 luciferase reporter | actives 29% (n = 2,300) | inhibition, % at 3.98 µM;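 active = mean inhibition above a cutoff equal to the average over all tested compounds plus one standard deviation, cut at about 70% in these data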;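 note: luciferase from a UAS reporter driven by GAL4-VP16 transactivation; 0% = DMSO with VP16-transfected cells and 100% = DMSO with cells lacking VP16; higher means less reporter light so more repression of VP16 activity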
Starred values were filed as active, the others as inactive; . = no result shown.

SMILES | PG9 binder | Rev-erbA mod | NR2E3 ag-1 | NR2E3 ag-2 | NR2E3 ag confirm-1 | PPARg-NCOR2 ctr | others
COc1ccccc1NS(=O)(=O)c1ccc(NN=C2CCCC2)c([N+](=O)[O-])c1 | 1 | 3 | 64 | 1 | . | . | NR2E3 ag confirm-2=65;VP16 counter=63
Cc1cc(Br)c(S(=O)(=O)NCc2ccncc2)cc1C | -3 | 3 | 82* | 2 | . | . | NR2E3 ag confirm-2=70*;VP16 counter=66
Cc1nc(NC(C)c2ccccc2)c2oc3ccccc3c2n1 (stereo not given) | 0 | 0 | 62 | 0 | . | . | NR2E3 ag confirm-2=81*;VP16 counter=66
COc1cccc2c1C(=O)c1c(O)c3c(c(O)c1C2=O)CC(O)(C(C)=O)CC3OC1CC(N(C)C)C(O)C(C)O1 (stereo not given) | -9 | 15 | 88* | . | . | . | NR2E3 ag confirm-2=100*;VP16 counter=52
Cc1ccc(-c2c3c(nc4sc(C(N)=O)c(N)c24)CCCC3)o1 | 3 | 8 | 15 | 26* | -10 | 2
O=S(=O)(NCc1ccncc1)c1ccc(Br)s1 | -2 | 0 | 103* | 1 | . | . | NR2E3 ag confirm-2=92*;VP16 counter=78*
CCCCC1=CC2=C(c3ccco3)C(=O)C(C)(OC(=O)c3ccc(OC)cc3)C(=O)C2=CN1c1ccccc1 (stereo not given) | . | . | -46 | 34* | -6 | -3
CC12CCC(O)CC1=CCC1C2CCC2(C)C(c3ccn[nH]3)CCC12 (stereo not given) | 0 | -6 | 82* | . | . | . | NR2E3 ag confirm-2=67;VP16 counter=58
Cc1cccc(NC(=O)CCN2C(=O)c3ccccc3C2=O)n1 | 2 | 6 | -7 | 0 | . | .
COc1cc2c(OC(C)=O)c3c(c(-c4ccc5c(c4)OCO5)c2cc1OC)C(=O)OC3 | 1 | 0 | 81* | 2 | . | . | NR2E3 ag confirm-2=98*;VP16 counter=31
COc1ccc(CNC(=O)c2cccc(S(=O)(=O)N3CCCCC3)c2)cc1OC | -2 | 0 | 55 | 3 | . | . | NR2E3 ag confirm-2=59;VP16 counter=57
Cc1cccc(-n2ncc3c2CCCC3NC(=O)c2ccncc2)c1C (stereo not given) | 2 | 4 | 83* | . | . | . | NR2E3 ag confirm-2=85*;VP16 counter=77*
CCc1c(C(=O)Nc2ccccc2)c(C)[nH]c(=S)c1C#N | 0 | -4 | -4 | 30* | 2 | -3
C[C@H]1[C@@H](NS(=O)(=O)c2ccccc2[N+](=O)[O-])CC[C@@]23CCCN2C(=O)CCC[C@@H]13 | . | 0 | . | . | . | .
COc1cccc(OCc2nc3ccccc3[nH]2)c1 | -1 | -5 | -89 | 2 | . | .
O=S1(=O)c2ccc(Br)cc2OC[C@@H](Cc2ccccc2)N1Cc1cn(Cc2ccc(C(F)(F)F)cc2)nn1 | . | -9 | . | . | . | .
O=C(c1cc(-c2ccncc2)nc2ccc(Br)cc12)N1CCN(c2ccccn2)CC1 | 0 | 6 | 10 | -3 | . | .
Cc1n[nH]c(=O)c2c(NC(=O)CSc3nn(-c4ccc(F)cc4)c(=S)s3)oc(C)c12 | 1 | 0 | 15 | 1 | . | .
Cn1nc(-c2ccccn2)nc2c(=O)n(C)c(=O)nc1-2 | -4 | -28 | 107* | 41* | 33* | 57* | NR2E3 ag confirm-2=63;VP16 counter=64
O=C(NC1CCCC1)c1ccc(COc2ccccc2)o1 | . | -4 | . | . | . | .
CC1Sc2ccc(S(=O)(=O)N3CCC(C(=O)Nc4ccc(Cl)cc4)CC3)cc2NC1=O (stereo not given) | -1 | 7 | 103* | -2 | . | . | NR2E3 ag confirm-2=94*;VP16 counter=75*
O=[N+]([O-])c1ccccc1C=Nn1c(-c2cc(-c3ccccc3)n[nH]2)n[nH]c1=S | . | 5 | . | . | . | .
COc1cc(N)c(C(=O)c2nccc3cc(OC)c(OC)cc23)cc1OC | -1 | 1 | -4 | 2 | . | .
CNc1nc2c(c(=O)n(C)c(=O)n2C)n1Cc1ccccc1 | -1 | -3 | 56 | 2 | . | . | NR2E3 ag confirm-2=15;VP16 counter=28
c1ccc2c(c1)-c1cccc3c1c-2cc1ccccc13 | . | . | . | 25* | -7 | -4
SMILES | PG9 binder | Rev-erbA mod | NR2E3 ag-1 | NR2E3 ag-2 | NR2E3 ag confirm-1 | PPARg-NCOR2 ctr | others
CC(OC(=O)CCC(=O)c1ccc(Cl)s1)C(=O)NC1(C#N)CCCCC1 (stereo not given) | 3 | 4 | -22 | 24* | -9 | -3
Cc1ccc(S(=O)(=O)c2nc(Nc3ccccc3N3CCOCC3)sc2Cl)cc1 | -1 | 0 | -22 | 0 | . | .
O=C(CCCn1c(=S)[nH]c2cc3c(cc2c1=O)OCO3)N1CCN(c2ccc(Cl)cc2)CC1 | 4 | 21 | 3 | 2 | . | .
O=S(=O)(Nc1cccc(S(=O)(=O)N2CCCCC2)c1)c1ccccc1F | -1 | 5 | -16 | . | . | .
O=C(Nc1nnc(Cc2ccccc2)s1)c1cccs1 | 2 | 14 | -30 | 27* | -2 | 4
Cc1cc2nc(-c3cccc(Cl)c3)c(Cc3ccccc3)n2c(C)c1Br | . | . | 60 | . | . | . | NR2E3 ag confirm-2=29;VP16 counter=-15
COc1ccc(CNC(=O)COC(=O)CCN2C(=O)C3CC=CCC3C2=O)cc1OC (stereo not given) | 0 | 1 | -20 | -1 | . | .
O=[N+]([O-])c1cccc(-c2noc(COc3ccccc3)n2)c1 | -1 | -4 | -15 | 0 | . | .
COc1ccc(C2CCCN2C(=O)Nc2ccc(C)c(C)c2)cc1OC (stereo not given) | 1 | 4 | -8 | 1 | . | .
CS(=O)(=O)N(CC(=O)Nc1ccccc1Sc1ccccc1)c1ccc(F)cc1 | 14* | 2 | -2 | -2 | . | .
CCOc1ccc(S(=O)(=O)Nc2cnc3ccccc3c2)cc1 | 3 | -9 | 99* | 0 | . | .
CC(=O)O[C@H]1CC2CCC3C(CC[C@@]4(C)C3C[C@H]([N+]3(C)CCCCC3)[C@@H]4OC(C)=O)[C@@]2(C)C[C@@H]1[N+]1(C)CCCCC1 (stereo not given in full) | . | -6 | . | . | . | .
COCCN1C(=O)C(O)=C(C(=O)c2ccco2)C1c1cccc(Oc2ccccc2)c1 (stereo not given) | 2 | 2 | -18 | 23* | 6 | 28*
CCC(=O)c1ccc(OCC(O)Cn2c(C)nc3ccccc32)cc1 (stereo not given) | 3 | 1 | 51 | 2 | . | . | NR2E3 ag confirm-2=54;VP16 counter=38
Cc1ccc(S(=O)(=O)N2[C@@H](c3ccc(C(C)(C)C)cc3)C(C(=O)O)=CC[C@H]2c2ccc(Cl)cc2)cc1 | -3 | -8 | 99* | . | . | . | NR2E3 ag confirm-2=99*;VP16 counter=66
COC1=C(OC)C(=O)C(CCCCCCCCCCO)=C(C)C1=O | 0 | 5 | 54 | . | . | . | NR2E3 ag confirm-2=28;VP16 counter=52
N#CC1=C(N)SC(N)=C(C#N)C1c1cccc(O)c1 | 22* | 1 | -12 | 6 | . | .

From PubChem BioAssay
